Eight compounds from ChEMBL document CHEMBL1149089, “Evaluation of potent and selective small-molecule antagonists for the CXCR2 chemokine receptor” (J Med Chem, 2004) can be followed below.

Each structure is given as a SMILES string.

Assay [1] deals with T1, C-X-C chemokine receptor type 1 (Homo sapiens, UniProt P25024).
T1 sequence (P25024 whole entry): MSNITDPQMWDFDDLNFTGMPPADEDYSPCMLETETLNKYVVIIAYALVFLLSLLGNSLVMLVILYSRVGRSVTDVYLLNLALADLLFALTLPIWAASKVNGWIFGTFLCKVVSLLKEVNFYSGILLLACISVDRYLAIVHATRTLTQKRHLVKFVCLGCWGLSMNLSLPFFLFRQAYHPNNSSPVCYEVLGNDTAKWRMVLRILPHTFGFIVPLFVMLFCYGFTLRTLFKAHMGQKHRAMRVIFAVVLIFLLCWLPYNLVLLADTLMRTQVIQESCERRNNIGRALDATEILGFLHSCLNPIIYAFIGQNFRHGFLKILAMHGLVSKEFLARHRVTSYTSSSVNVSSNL
The assay can be described thus: Inhibition of binding of IL-8 to membranes of cloned CXC chemokine receptor 1 expressed in CHO Cells using [125I]IL-8 radioligand. The essentials:
(§1)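 Membranes from CHO cells stably expressing CXCR1 or CXCR2; competition against radiolabeled human recombinant [125I]IL-8; IC50 given as mean ± SEM of three individual experiments.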

Assay [2] concerns the target T2, C-X-C chemokine receptor type 2 (Homo sapiens, UniProt P25025).
T2 sequence (P25025 whole entry): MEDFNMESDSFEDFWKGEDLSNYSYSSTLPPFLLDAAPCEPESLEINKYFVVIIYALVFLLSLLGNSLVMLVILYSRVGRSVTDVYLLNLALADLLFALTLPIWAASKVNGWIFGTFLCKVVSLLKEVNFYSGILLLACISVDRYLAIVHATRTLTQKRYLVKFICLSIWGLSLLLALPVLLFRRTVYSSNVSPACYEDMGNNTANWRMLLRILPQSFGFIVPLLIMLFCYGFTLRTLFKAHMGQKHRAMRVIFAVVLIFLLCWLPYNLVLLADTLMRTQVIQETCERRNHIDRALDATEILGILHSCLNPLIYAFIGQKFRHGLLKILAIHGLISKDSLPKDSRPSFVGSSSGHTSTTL
In words: Inhibition of binding of IL-8 to membranes of cloned CXC chemokine receptor 2 expressed in CHO Cells using [125I]IL-8 radioligand. The essentials: as §1

The species named for assay [3] is Homo sapiens. The assay can be described thus: Compound was evaluated for GROalpha-mediated calcium mobilization in human polymorphonuclear neutrophils(PMNs). The format is functional. Put shortly:
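Human neutrophils stimulated with GROα, the CXCR2-selective ligand; calcium mobilization measured; mean ± SEM of at least three separate determinations.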

In assay [4] the test system is Oryctolagus cuniculus. In words: Compound was evaluated for inhibition of topical model of delayed type hypersensitivity (DTH) at a dose of 500 ug in rabbits. It counts as functional. The essentials:
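Rabbits sensitized by complete Freund's adjuvant injection in the nape of the neck, then challenged intradermally 5 weeks later with tuberculin (10 units PPD). At 5 min post-challenge, compound in methanol (50 µL) or methanol vehicle was applied topically to PPD sites and reapplied 4 h later. Skin-fold thickness at the challenge site was read 48 h after PPD; % inhibition reported.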

The test system of assay [5] is Oryctolagus cuniculus. The assay can be described thus: Compound was evaluated for inhibition of topical model of delayed type hypersensitivity (DTH) at a dose of 62.5 ug in rabbits. It counts as functional. Put shortly: (§2)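 Rabbits sensitized by complete Freund's adjuvant injected in the nape of the neck; challenged intradermally 5 weeks later with tuberculin (10 units PPD). Compound in methanol (50 µL) or methanol vehicle applied topically to PPD sites 5 min after challenge and reapplied 4 h later. Skin-fold thickness at challenge site measured 48 h after challenge; % inhibition versus vehicle.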

The subject of assay [6] is Oryctolagus cuniculus. In words: Compound was evaluated for inhibition of topical model of delayed type hypersensitivity (DTH) at a dose of 1000 ug in rabbits. It counts as functional. The essentials:
as §2

Regarding `N#Cc1ccc(NC(=O)Nc2ccccc2Br)c(O)c1Br`, the IC50 in assay [1] came to 2600 nM; in assay [2], 6 nM; in assay [3], 0.79 nM. The Inhibition in assay [4] is given as 33%.

Regarding `N#Cc1c(Cl)ccc(NC(=O)Nc2ccccc2Br)c1O`, the IC50 in assay [1] was 11100 nM; in assay [2] it was 57 nM; in assay [3], 7.5 nM. Also, in assay [5], the Inhibition is listed as 3%.

On to `N#Cc1ccc(NC(=O)Nc2ccccc2)c(O)c1`, for which the IC50 was found to be 21000 nM in assay [1], 200 nM in assay [2] and 120 nM in assay [3]. The compound also came in with an Inhibition in assay [6] of 21%.

As for `O=C(Nc1ccccc1)Nc1ccc([N+](=O)[O-])cc1O`, the half-inhibitory concentration (IC50) in assay [1] came to 18200 nM; in assay [2] it was 320 nM; in assay [3] it was 339 nM.

For `N#Cc1ccc(NC(=O)Nc2ccccc2Br)c(O)c1`, the IC50 in assay [1] is 15100 nM; in assay [2], 25 nM; in assay [3] it was 53 nM. In assay [4], this compound returned an Inhibition of 31%.

With `O=C(Nc1ccccc1)Nc1cccc([N+](=O)[O-])c1O`, the results for the IC50 in assay [1], in assay [2] and in assay [3] were 33200 nM, 860 nM and 511 nM, respectively.

With `N#Cc1ccc(NC(=O)Nc2ccccc2Br)c(O)c1Cl`, the IC50 in assay [1] came out at 4200 nM; in assay [2], 22 nM; in assay [3], 2.6 nM.

With `O=C(Nc1ccccc1)Nc1cc([N+](=O)[O-])ccc1O`, the figures for the IC50 in assay [1], in assay [2] and in assay [3] were 46200 nM, 10900 nM and 13800 nM, respectively.
